Measurements published in ChEMBL document CHEMBL5724801, “EUbOPEN Chemogenomics Library - Multiplex” (2024).
Values joined by “and” are separate entries in the source; they are usually repeats but may differ in a detail not shown here. Equal entries are not always repeated.

Legend:
Fibroblast = assay: Multiplex assay against human fibroblast; format: toxicity, cell-based
Summary of the method: (§1)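 Cells stained live at seeding with Hoechst33342, BioTracker Green Microtubule Cytoskeleton Dye, MitoTracker Red and Annexin V Alexa Fluor 680 were imaged on a CQ1 microscope at 37°C and 5% CO2 after compound addition. Their classification by CellPathfinder machine-learning gating ran from Hoechst high-intensity objects versus normal cells, to healthy, pyknosed or fragmented nuclei among normal cells, to mitotic or apoptotic among pyknosed cells. Tubulin, mitochondrial-mass and membrane-permeability phenotypes are per cents of healthy-nucleus cells.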

HEK-293T = assay: Multiplex assay against HEK293T; format: toxicity, cell-based; settings: human; summary of the method: as §1
[1] = 12 h, 1 µM, compound concentration 1 uM
[2] = 12 h, 10 µM, compound concentration 10 uM
[3] = 24 h, 1 µM, compound concentration 1 uM
[4] = 24 h, 10 µM, compound concentration 10 uM
[5] = 48 h, 1 µM, compound concentration 1 uM
[6] = 48 h, 10 µM, compound concentration 10 uM

Compound: Cc1cccc(NC(=O)CN2CCC(c3ccccn3)CC2)c1.Cl.Cl
- Population Apoptotic (%) (Fibroblast; [1]): 47% and 33%
- Population Fragmented Nuclei (%) (Fibroblast; [1]): 16% and 25%
- Population Healthy Nuclei (%) (Fibroblast; [1]): 70% and 55%
- Population Hoechst High Intensity Objects (%) (Fibroblast; [1]): 4% and 6%
- Population Membrane Permeable-Phenotype (%) (Fibroblast; [1]): 0% and 2%
- Population Mitochondria Different-Phenotype (%) (Fibroblast; [1]): 6% and 5%
- Population Mitotic Cells (%) (Fibroblast; [1]): 52% and 66%
- Population Normal (%) (Fibroblast; [1]): 95% and 93%
- Population Pyknosed Nuclei (%) (Fibroblast; [1]): 12% and 19%
- Population Tubulin-Different-Phenotype (%) (Fibroblast; [1]): 34% and 35%
- Total Cell Count (Fibroblast; [1]): 140 and 232
- Population Apoptotic (%) (Fibroblast; [2]): 59% and 34%
- Population Healthy Nuclei (%) (Fibroblast; [2]): 78% and 30%
- Population Hoechst High Intensity Objects (%) (Fibroblast; [2]): 10% and 2%
- Population Membrane Permeable-Phenotype (%) (Fibroblast; [2]): 1% and 6%
- Population Mitochondria Different-Phenotype (%) (Fibroblast; [2]): 7% and 10%
- Population Mitotic Cells (%) (Fibroblast; [2]): 40% and 65%
- Population Normal (%) (Fibroblast; [2]): 89% and 98%
- Population Pyknosed Nuclei (%) (Fibroblast; [2]): 13% and 23%
- Population Tubulin-Different-Phenotype (%) (Fibroblast; [2]): 36% and 56%
- Total Cell Count (Fibroblast; [2]): 229 and 100
- Population Apoptotic (%) (Fibroblast; [3]): 50% and 40%
- Population Fragmented Nuclei (%) (Fibroblast; [3]): 18% and 26%
- Population Healthy Nuclei (%) (Fibroblast; [3]): 70% and 53%
- Population Hoechst High Intensity Objects (%) (Fibroblast; [3]): 2% and 4%
- Population Membrane Permeable-Phenotype (%) (Fibroblast; [3]): 0% and 4%
- Population Mitochondria Different-Phenotype (%) (Fibroblast; [3]): 8% and 6%
- Population Mitotic Cells (%) (Fibroblast; [3]): 50% and 59%
- Population Normal (%) (Fibroblast; [3]): 97% and 95%
- Population Pyknosed Nuclei (%) (Fibroblast; [3]): 10% and 19%
- Population Tubulin-Different-Phenotype (%) (Fibroblast; [3]): 25% and 30%
- Total Cell Count (Fibroblast; [3]): 134 and 239
- Population Apoptotic (%) (Fibroblast; [4]): 64% and 42%
- Population Healthy Nuclei (%) (Fibroblast; [4]): 81% and 34%
- Population Hoechst High Intensity Objects (%) (Fibroblast; [4]): 7% and 0%
- Population Membrane Permeable-Phenotype (%) (Fibroblast; [4]): 0% and 11%
- Population Mitochondria Different-Phenotype (%) (Fibroblast; [4]): 11%
- Population Mitotic Cells (%) (Fibroblast; [4]): 35% and 57%
- Population Normal (%) (Fibroblast; [4]): 92% and 100%
- Population Tubulin-Different-Phenotype (%) (Fibroblast; [4]): 38% and 50%
- Total Cell Count (Fibroblast; [4]): 217 and 105
- Population Apoptotic (%) (Fibroblast; [5]): 80% and 60%
- Population Fragmented Nuclei (%) (Fibroblast; [5]): 25% and 31%
- Population Healthy Nuclei (%) (Fibroblast; [5]): 63% and 55%
- Population Hoechst High Intensity Objects (%) (Fibroblast; [5]): 3%
- Population Membrane Permeable-Phenotype (%) (Fibroblast; [5]): 1% and 4%
- Population Mitochondria Different-Phenotype (%) (Fibroblast; [5]): 3%
- Population Mitotic Cells (%) (Fibroblast; [5]): 20% and 39%
- Population Normal (%) (Fibroblast; [5]): 96%
- Population Pyknosed Nuclei (%) (Fibroblast; [5]): 11% and 12%
- Population Tubulin-Different-Phenotype (%) (Fibroblast; [5]): 28% and 35%
- Total Cell Count (Fibroblast; [5]): 138 and 229
- Population Apoptotic (%) (Fibroblast; [6]): 76% and 28%
- Population Healthy Nuclei (%) (Fibroblast; [6]): 75% and 39%
- Population Hoechst High Intensity Objects (%) (Fibroblast; [6]): 7% and 1%
- Population Membrane Permeable-Phenotype (%) (Fibroblast; [6]): 2%
- Population Normal (%) (Fibroblast; [6]): 92% and 98%
- Population Pyknosed Nuclei (%) (Fibroblast; [6]): 7% and 6%
- Population Tubulin-Different-Phenotype (%) (Fibroblast; [6]): 44% and 61%
- Total Cell Count (Fibroblast; [6]): 238 and 109
- Population Apoptotic (%) (HEK-293T; [1]): 34% and 46%
- Population Fragmented Nuclei (%) (HEK-293T; [1]): 7% and 5%
- Population Healthy Nuclei (%) (HEK-293T; [1]): 76% and 82%
- Population Hoechst High Intensity Objects (%) (HEK-293T; [1]): 5% and 3%
- Population Membrane Permeable-Phenotype (%) (HEK-293T; [1]): 0%
- Population Mitochondria Different-Phenotype (%) (HEK-293T; [1]): 54%
- Population Mitotic Cells (%) (HEK-293T; [1]): 65% and 53%
- Population Normal (%) (HEK-293T; [1]): 94% and 96%
- Population Pyknosed Nuclei (%) (HEK-293T; [1]): 15% and 11%
- Population Tubulin-Different-Phenotype (%) (HEK-293T; [1]): 33% and 22%
- Total Cell Count (HEK-293T; [1]): 348 and 277
- Population Apoptotic (%) (HEK-293T; [2]): 61% and 43%
- Population Fragmented Nuclei (%) (HEK-293T; [2]): 6% and 10%
- Population Healthy Nuclei (%) (HEK-293T; [2]): 71% and 70%
- Population Hoechst High Intensity Objects (%) (HEK-293T; [2]): 9% and 14%
- Population Membrane Permeable-Phenotype (%) (HEK-293T; [2]): 0%
- Population Mitochondria Different-Phenotype (%) (HEK-293T; [2]): 63% and 79%
- Population Mitotic Cells (%) (HEK-293T; [2]): 38% and 56%
- Population Normal (%) (HEK-293T; [2]): 90% and 85%
- Population Pyknosed Nuclei (%) (HEK-293T; [2]): 21% and 18%
- Population Tubulin-Different-Phenotype (%) (HEK-293T; [2]): 50% and 35%
- Total Cell Count (HEK-293T; [2]): 291 and 273
- Population Apoptotic (%) (HEK-293T; [3]): 32% and 45%
- Population Fragmented Nuclei (%) (HEK-293T; [3]): 8% and 10%
- Population Healthy Nuclei (%) (HEK-293T; [3]): 81% and 79%
- Population Hoechst High Intensity Objects (%) (HEK-293T; [3]): 3% and 4%
- Population Membrane Permeable-Phenotype (%) (HEK-293T; [3]): 0%
- Population Mitochondria Different-Phenotype (%) (HEK-293T; [3]): 30% and 44%
- Population Mitotic Cells (%) (HEK-293T; [3]): 67% and 54%
- Population Normal (%) (HEK-293T; [3]): 96% and 95%
- Population Pyknosed Nuclei (%) (HEK-293T; [3]): 9% and 10%
- Population Tubulin-Different-Phenotype (%) (HEK-293T; [3]): 22% and 18%
- Total Cell Count (HEK-293T; [3]): 451 and 339
- Population Apoptotic (%) (HEK-293T; [4]): 59% and 50%
